ChEMBL document CHEMBL1134357, “Heterobifunctional ligands: practical chemoenzymatic synthesis of a cell adhesive glycopeptide that interacts with both selectins and integrins” (J Med Chem, 2001)

Experiments:
[1] = Association constant of compound against selectin P was determined
Summary of the method: (§1)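 SPR (IAsys): recombinant soluble human E-, P- or L-selectin is coupled to a BS3-activated aminosilane cuvette and the surface blocked with BSA. Binding is run in 10 mM PBS, 1 mM CaCl2, pH 7.2, at 25 °C. Ligand solution (0.01 mL into 0.2 mL total) is monitored for 20 min, and kinetic and equilibrium constants are derived from the binding curves.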

[2] = Association constant of compound against selectin E was determined; summary of the method: as §1
[3] = Association constant of compound against selectin L was determined; summary of the method: as §1
[4] = molecular target: T1, E-selectin (Homo sapiens) (UniProt P16581); test: Binding affinity of compound against selectin E was determined; summary of the method: as §1
T1 sequence (whole entry): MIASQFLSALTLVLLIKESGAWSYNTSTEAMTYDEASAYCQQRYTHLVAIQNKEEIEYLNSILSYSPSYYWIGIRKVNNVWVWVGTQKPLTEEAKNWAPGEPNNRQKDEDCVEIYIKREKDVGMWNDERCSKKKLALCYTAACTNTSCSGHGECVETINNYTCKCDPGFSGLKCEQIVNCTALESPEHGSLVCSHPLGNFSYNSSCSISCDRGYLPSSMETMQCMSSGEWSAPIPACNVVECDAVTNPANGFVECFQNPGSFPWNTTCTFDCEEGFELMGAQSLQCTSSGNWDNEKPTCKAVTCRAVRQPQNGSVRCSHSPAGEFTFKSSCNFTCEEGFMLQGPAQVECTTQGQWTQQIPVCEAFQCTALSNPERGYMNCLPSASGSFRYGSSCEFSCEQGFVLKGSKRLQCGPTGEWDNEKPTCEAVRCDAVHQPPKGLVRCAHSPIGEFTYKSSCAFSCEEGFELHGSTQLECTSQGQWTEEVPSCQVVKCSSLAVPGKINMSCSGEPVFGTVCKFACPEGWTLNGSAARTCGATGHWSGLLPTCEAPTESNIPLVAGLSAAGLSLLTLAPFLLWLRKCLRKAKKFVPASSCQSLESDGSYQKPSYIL

[5] = Dissociation constant of compound against selectin E was determined; summary of the method: as §1
[6] = molecular target: T2, P-selectin (Homo sapiens) (UniProt P16109); test: Binding affinity of compound against selectin P was determined; summary of the method: as §1
T2 sequence (whole entry): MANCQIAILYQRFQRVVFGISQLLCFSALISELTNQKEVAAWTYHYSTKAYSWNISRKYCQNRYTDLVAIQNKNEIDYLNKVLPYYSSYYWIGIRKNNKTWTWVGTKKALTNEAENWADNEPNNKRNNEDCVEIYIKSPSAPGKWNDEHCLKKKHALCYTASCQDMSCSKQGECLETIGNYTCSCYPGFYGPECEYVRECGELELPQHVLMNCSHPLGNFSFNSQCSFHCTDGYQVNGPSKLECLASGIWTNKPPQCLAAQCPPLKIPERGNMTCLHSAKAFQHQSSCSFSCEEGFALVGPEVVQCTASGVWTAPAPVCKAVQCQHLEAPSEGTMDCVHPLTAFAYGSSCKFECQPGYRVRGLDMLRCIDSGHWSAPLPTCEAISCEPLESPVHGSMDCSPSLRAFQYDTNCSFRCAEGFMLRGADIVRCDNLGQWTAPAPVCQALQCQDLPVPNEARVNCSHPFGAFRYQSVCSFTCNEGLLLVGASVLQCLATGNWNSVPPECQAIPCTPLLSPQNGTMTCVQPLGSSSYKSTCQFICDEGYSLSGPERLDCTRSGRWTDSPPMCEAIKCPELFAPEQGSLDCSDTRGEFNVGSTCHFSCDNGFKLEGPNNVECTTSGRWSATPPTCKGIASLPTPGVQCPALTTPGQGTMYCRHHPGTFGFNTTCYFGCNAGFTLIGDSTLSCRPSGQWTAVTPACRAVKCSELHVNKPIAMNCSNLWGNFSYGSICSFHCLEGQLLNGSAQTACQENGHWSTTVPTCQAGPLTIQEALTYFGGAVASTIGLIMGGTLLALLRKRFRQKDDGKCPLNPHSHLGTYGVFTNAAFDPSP

[7] = Dissociation constant of compound against selectin L was determined; summary of the method: as §1
[8] = molecular target: T3, L-selectin (Homo sapiens) (UniProt P14151); test: Binding affinity of compound against selectin L was determined; summary of the method: as §1
T3 sequence (whole entry): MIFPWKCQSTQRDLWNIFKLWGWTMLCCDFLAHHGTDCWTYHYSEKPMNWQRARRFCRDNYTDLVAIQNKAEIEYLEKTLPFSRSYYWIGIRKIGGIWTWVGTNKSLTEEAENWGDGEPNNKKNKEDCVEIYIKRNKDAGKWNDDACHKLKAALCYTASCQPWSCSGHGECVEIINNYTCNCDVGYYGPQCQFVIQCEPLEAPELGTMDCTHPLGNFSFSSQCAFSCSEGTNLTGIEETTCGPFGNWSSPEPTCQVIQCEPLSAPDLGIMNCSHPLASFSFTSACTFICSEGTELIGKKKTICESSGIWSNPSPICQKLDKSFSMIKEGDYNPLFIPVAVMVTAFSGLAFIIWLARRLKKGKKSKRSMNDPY

[9] = Dissociation constant of compound against selectin P was determined; summary of the method: as §1

SMILES | K ass [1] [M⁻¹ s⁻¹] | K ass [2] [M⁻¹ s⁻¹] | K ass [3] [M⁻¹ s⁻¹] | Ka [4] [M⁻¹] | K diss [5] [s⁻¹] | Ka [6] [M⁻¹] | K diss [7] [s⁻¹] | Ka [8] [M⁻¹] | K diss [9] [s⁻¹]
NC(N)=NCCC[C@H](N)C(=O)NCC(=O)N[C@@H](CC(=O)O)C(=O)N[C@@H](CO)C(=O)O | 89.1 | 4 | 4.1 |  |  |  |  |  | 
N=C(N)NCCC[C@H](N)C(=O)NCC(=O)N[C@@H](CC(=O)O)C(=O)N[C@@H](CO)C(=O)O |  |  |  | 6100 | 0.00066 | 97000 | 0.00077 | 5400 | 0.00092
CC(=O)N[C@H]1[C@H]([C@H](O)[C@H](O)CO)O[C@@](O[C@H]2[C@@H](O)[C@@H](CO)O[C@@H](O[C@@H]([C@H](O[C@@H]3O[C@@H](C)[C@@H](O)[C@@H](O)[C@@H]3O)[C@H](C=O)NC(C)=O)[C@H](O)CO)[C@@H]2O)(C(=O)O)C[C@@H]1O [SIALYL LEWIS X] | 229.6 | 21.1 | 312.7 | 12000 | 0.0017 | 880000 | 0.36 | 870 | 0.00026
